ChEMBL document CHEMBL1240439, “Synthesis and docking studies of novel benzopyran-2-ones with anticancer activity” (2010)

Assays:
Format in all cases: functional
[1] = system: SF-295; assay: Cytotoxicity against human SF295 cells assessed as cell growth at 10 uM after 48 hrs by sulforhodamine B assay; settings: SF-295, 48 h, read-out: Activity
[2] = system: PC-3; assay: Cytotoxicity against human PC3 cells assessed as cell growth at 10 uM after 48 hrs by sulforhodamine B assay; settings: PC-3, 48 h, read-out: Activity
[3] = system: HL-60(TB); assay: Cytotoxicity against human HL-60(TB) cells assessed as cell growth at 10 uM after 48 hrs by sulforhodamine B assay; settings: HL-60, 48 h, read-out: Activity
[4] = system: EKVX; assay: Cytotoxicity against human EKVX cells assessed as cell growth at 10 uM after 48 hrs by sulforhodamine B assay; settings: read-out: Activity
[5] = system: HCC 2998; assay: Cytotoxicity against human HCC2998 cells assessed as cell growth at 10 uM after 48 hrs by sulforhodamine B assay; settings: HCC 2998, 48 h, read-out: Activity
[6] = system: HCT-15; assay: Cytotoxicity against human HCT15 cells assessed as cell growth at 10 uM after 48 hrs by sulforhodamine B assay; settings: HCT-15, 48 h, read-out: Activity
[7] = system: 786-0; assay: Cytotoxicity against human 786-0 cells assessed as cell growth at 10 uM after 48 hrs by sulforhodamine B assay; settings: 786-0, 48 h, read-out: Activity
[8] = system: LOX IMVI; assay: Cytotoxicity against human LOXIMVI cells after 48 hrs by sulforhodamine B assay
Outline: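 Cells were plated at 5000–40,000/well according to doubling time and preincubated 24 h at 37 °C, 5% CO2. Time-zero plates were TCA-fixed. DMSO stocks were diluted in medium with gentamycin to five concentrations (10-fold or ½ log series) plus control, then incubated 48 h. Adherent cells were fixed with cold TCA (suspension cells with 16% final), stained with SRB, and read at 515 nm. GI50, TGI and LC50 were calculated per line.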

`Cc1cc(=O)n(C(=O)COc2ccc3c(-c4ccccc4)cc(=O)oc3c2C)[nH]1` was tested, and the growth at 10 µM [1] was -77.2%, the growth at 10 µM [2] was -93% and the growth at 10 µM [3] was -66.6%. It also gave a growth at 10 µM [4] of -33.6%, a growth at 10 µM [5] of 17.4% and a growth at 10 µM [6] of 38.3%. The growth at 10 µM [7] was -58.8%, the GI50 [8] was 1990 nM and the TGI [8] was 3880 nM.
